HTRA1 inhibitor: HTRA1 (human) protease inhibition; Q92743; recombinant HTRA1, FP-rhodamine activity-based probe, fluorescence polarization; inhibition, % at 5.96 µM; hit rate 0.5% among 340,000; AID 504803; in the data active means inhibition above about 36%;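 further: 0% = enzyme with DMSO and 100% = wells lacking enzyme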
Target sequence (Q92743 whole entry, looked up): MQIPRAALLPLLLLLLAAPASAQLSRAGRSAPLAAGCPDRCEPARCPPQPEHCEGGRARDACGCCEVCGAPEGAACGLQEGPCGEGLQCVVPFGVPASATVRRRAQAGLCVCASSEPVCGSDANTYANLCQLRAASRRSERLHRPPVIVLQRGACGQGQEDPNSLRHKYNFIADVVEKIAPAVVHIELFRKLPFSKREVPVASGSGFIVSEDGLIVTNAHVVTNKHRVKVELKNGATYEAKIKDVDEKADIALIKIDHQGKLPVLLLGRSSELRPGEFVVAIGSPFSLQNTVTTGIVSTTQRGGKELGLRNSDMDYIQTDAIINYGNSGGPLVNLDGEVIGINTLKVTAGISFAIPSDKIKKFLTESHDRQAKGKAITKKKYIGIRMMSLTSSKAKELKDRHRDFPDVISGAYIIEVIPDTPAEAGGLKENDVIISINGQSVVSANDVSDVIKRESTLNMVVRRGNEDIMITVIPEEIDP
ABHD4 inh: inhibitors of mouse ABHD4; hit rate 0.54% among 370,000; inhibition, % at 8.92 µM; Q8VD66; AID 720543; purified mABHD4, FP-Rh probe fluorescence polarization;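 active means inhibition exceeding the mean over every tested compound plus 3 SD, cut at about 30% in these data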;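 further: 0% = plate median of compound wells and 100% = S159A mutant with DMSO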
Target sequence (Q8VD66 whole entry, looked up): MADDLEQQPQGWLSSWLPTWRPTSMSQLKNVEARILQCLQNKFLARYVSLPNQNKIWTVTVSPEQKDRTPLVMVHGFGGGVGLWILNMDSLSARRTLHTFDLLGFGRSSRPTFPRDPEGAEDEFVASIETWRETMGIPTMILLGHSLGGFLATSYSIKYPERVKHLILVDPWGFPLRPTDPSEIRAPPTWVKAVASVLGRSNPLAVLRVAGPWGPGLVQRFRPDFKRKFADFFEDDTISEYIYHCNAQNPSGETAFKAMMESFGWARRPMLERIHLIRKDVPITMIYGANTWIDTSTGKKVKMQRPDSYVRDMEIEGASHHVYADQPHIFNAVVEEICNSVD
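Assay system: wild-type mouse ABHD4 protein; compound: single nominal dose of 8.92 µM, 0.89% DMSO final; schedule: 45 min + 60 min at 25 °C; measured by: FP readout, ex 525 nm / em 598 nm; evaluation: % inhibition of FP-Rh probe binding versus controls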
PAFAH2 FP inh: PAFAH2 (human) inhibition | Q99487 | recombinant PAFAH2, FP-rhodamine activity probe, fluorescence polarization | inhibition, % at 3.39 µM | hit rate 0.99% among 340,000;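 active means inhibition above the mean over all tested compounds plus 3 SD, cut at about 30% in these data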;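 further: inhibitors block probe labeling of enzyme so polarization drops; 0% = enzyme with DMSO and 100% = wells lacking PAFAH2 protein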
PAFAH1B2 inh: inhibitors of human PAFAH1B2; recombinant PAFAH1B2, FP-rhodamine activity probe, fluorescence polarization; P68402; inhibition, % at 3.39 µM; AID 492953; hit rate 1.2% among 340,000;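 active means inhibition above the mean of all tested compounds plus 3 SD, cut at about 24% in these data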;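 further: 0% = enzyme with DMSO and 100% = wells lacking PAFAH1B2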
pPAFAH inh: inhibitors of human plasma PAF acetylhydrolase (pPAFAH); Q13093; recombinant pPAFAH, FP-rhodamine probe fluorescence polarization; inhibition, % at 3.39 µM; hit rate 1.5% among 330,000; AID 463082;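 active means inhibition above the mean inhibition across the screen plus 3 SD, cut at about 25% in these data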;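 further: inhibitors block binding of the rhodamine activity-based probe so polarization drops; 0% = enzyme with DMSO and 100% = wells lacking pPAFAH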
PAFAH1B3 FP inh: blocks human PAF acetylhydrolase 1B catalytic subunit 3. recombinant PAFAH1B3, FP-rhodamine probe, fluorescence polarization. Q15102. hit rate 0.28% among 340,000. inhibition, % at 3.39 µM;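 active means inhibition above the screen-wide average of all tested compounds plus 3 SD, cut at about 25% in these data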;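 further: 0% = enzyme with DMSO only and 100% = wells lacking PAFAH1B3 protein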
pPAFAH FP conf: pPAFAH (human) inhibition, confirmed | shares compounds with pPAFAH inh | recombinant pPAFAH, FP-Rh probe fluorescence polarization | hit rate 72% among 2,300 | inhibition, % at 3.39 µM;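 active means mean inhibition of the triplicate above the hit cutoff set for the earlier primary screen, cut at about 25% in these data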;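 further: 0% = enzyme with DMSO and 100% = wells lacking pPAFAH enzyme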
HTRA1 inh conf: confirmation of human HTRA1 inhibitors. shares compounds with HTRA1 inhibitor. recombinant HTRA1, FP-rhodamine activity-based probe, fluorescence polarization. inhibition, % at 5.96 µM. hit rate 66% among 1,600;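 active means mean inhibition over three repeats above a set limit taken from the earlier primary screen, cut at about 37% in these data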;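 further: 0% = HTRA1 with DMSO and 100% = wells lacking HTRA1; inhibitors block probe binding so polarization drops and inhibition rises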
mABHD4 conf: ABHD4 (mouse) inhibition, FP confirmation; hit rate 55% among 1,800; shares compounds with ABHD4 inh; purified mABHD4, FP-Rh probe fluorescence polarization; inhibition, % at 8.92 µM;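 active means mean inhibition across replicates above the hit cutoff set in the primary screen, cut at about 30% in these data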;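 further: 0% = wild-type ABHD4 with DMSO and 100% = catalytically dead S159A mutant with DMSO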
* marks the source's active call; other numbers are inactive results; · = no result given. A selection: hits, their analogues and other compounds. The true share with any hit is near 2.8%.

SMILES | HTRA1 inhibitor | ABHD4 inh | PAFAH2 FP inh | PAFAH1B2 inh | pPAFAH inh | PAFAH1B3 FP inh | pPAFAH FP conf | others
O=C1NC(=O)N(Cc2ccco2)C(=O)/C1=C/c1ccc(-c2cccc([N+](=O)[O-])c2)o1 | 4.4 | · | 36.6* | 3.6 | 66.2* | 5.8 | 35.7*
CCC12CCN(CC3(O)CC3)C(Cc3ccc(O)cc31)C2(C)C (stereo not given) | · | 1.8 | · | · | · | · | ·
CC1CCCN(c2ccc(C(=O)N3CCC4(CC3)OCCO4)cc2[N+](=O)[O-])C1 (stereo not given) | 7.5 | 1.1 | -1.4 | 2.2 | 44.6* | 7.5 | 59.1*
Cc1cccc(OCCn2cccc2/C=C2/C(=O)NC(=O)N(Cc3ccco3)C2=O)c1 | · | -1.9 | · | · | 21.7 | · | ·
Oc1ccc(/C=N/NP(=S)(c2ccccc2)c2ccccc2)c(O)c1O | 74.7* | 27.6 | 6.5 | -2.9 | 41.3* | 7.6 | 63.0* | HTRA1 inh conf=85.0*
COc1ccc(N2C(=O)NC(=O)/C(=C\c3ccc([N+](=O)[O-])s3)C2=O)cc1 | 18.2 | -70.9 | 26.8 | 21.2 | 37.5* | 23.6 | 35.0*
OC1CN2CCCC(O)C2C1O (stereo not given) | · | -0.5 | · | · | · | · | ·
CCOc1ccccc1-n1c(O)c(C=Nc2ccc(N(CC)CC)cc2)c(=O)[nH]c1=O | 57.9* | 67.3* | -0.6 | 3.1 | 43.6* | 4.1 | 5.1 | HTRA1 inh conf=3.9;mABHD4 conf=13.1
CCN(CC)c1ccc(N=Cc2c(O)[nH]c(=O)[nH]c2=O)cc1 | 53.1* | 56.8* | 11.2 | 1.2 | 45.4* | 5.4 | 3.4 | HTRA1 inh conf=19.6;mABHD4 conf=0.6
CC(C)C(NC(=O)OCc1ccccc1)P(=O)(Oc1ccccc1)Oc1ccccc1 (stereo not given) | · | 1.2 | · | · | · | · | ·
O=c1[nH]c(=S)n(-c2ccc(Cl)cc2)c(O)c1C=Nc1ccc(N2CCOCC2)cc1 | 7.2 | 40.1* | 13.7 | 0.1 | 43.3* | 5.3 | 20.3 | mABHD4 conf=28.8
O=C(NCCN1CCC2(CC1)C(=O)NCN2c1ccccc1)c1ccc(F)cc1F | · | -6.3 | · | · | · | · | ·
O=C(O)c1cccc2c1NC(C(=O)O)C1CC(Sc3ccccc3[N+](=O)[O-])C(Cl)C21 (stereo not given) | 92.8* | 82.2* | 81.7* | 30.8* | 95.7* | 49.2* | 78.8* | HTRA1 inh conf=59.6*
CCN(CC)c1ccc(N=Cc2c(O)n(Cc3ccccc3)c(=O)[nH]c2=O)cc1 | 7.7 | 12.7 | 0.4 | 0.7 | -1.6 | 5.4 | ·
CN(C)[C@@H]1C(=O)C(C(N)=O)=C(O)[C@@]2(O)C(=O)C3=C(O)c4c(O)cccc4[C@@](C)(O)[C@H]3[C@H](O)[C@@H]12 | 50.8* | 63.1* | 64.2* | 34.9* | 81.6* | 57.2* | 75.2* | HTRA1 inh conf=23.3
CCOc1ccc(-n2c(O)c(C=Nc3ccc(N(CC)CC)cc3)c(=O)[nH]c2=O)cc1 | 2.9 | 14.5 | 2.9 | 2.7 | 3.1 | 7.0 | ·
C=CCN1C(=O)NC(=O)/C(=C\c2ccc(-c3ccccc3[N+](=O)[O-])o2)C1=O | 0.6 | 1.6 | 22.4 | 3.6 | 5.8 | 6.5 | ·
CCN(CC)c1ccc(N=Cc2c(O)n(-c3ccccc3)c(=O)[nH]c2=O)cc1 | 40.0* | 67.0* | 4.5 | 3.4 | 48.7* | 2.1 | -3.7 | HTRA1 inh conf=17.9;mABHD4 conf=8.6
CC(C)N1C(=O)/C(=C/C=C/c2ccco2)C(=O)N(Cc2ccco2)C1=O | -13.8 | -27.4 | 21.8 | 3.5 | 38.0* | -0.7 | 0.8
COc1ccc(C(=O)N2CCC3(CC2)OCCO3)cc1 | 0.7 | -0.7 | 2.2 | -1.4 | 2.0 | 8.7 | ·
CC[C@H](C)/C=C(C)/C=C/C1=CC2=C(Cl)C(=O)[C@](C)(OC(C)=O)C(=O)C2=CO1 | 70.4* | · | 40.1* | 9.7 | 67.4* | 6.8 | 87.1*
COc1ccccc1N1C(=O)NC(=O)/C(=C/c2ccc([N+](=O)[O-])s2)C1=O | · | -12.6 | · | · | 51.2* | · | 41.8*
NP(=O)(OCCCCc1ccccc1)Oc1ccccc1Cl (stereo not given) | 2.8 | -7.8 | 30.6* | 98.7* | 70.5* | 45.6* | 74.3*
O=C(c1ccc2c(c1)ncn2C1CCCCCC1)N1CCC2(CC1)OCCO2 | 2.6 | -4.9 | 5.6 | 1.5 | 5.2 | 0.9 | ·
Cc1cc(N2CCNC[C@@H]2C)ccc1N1CC[C@@H](O)C1 | · | 19.9 | · | · | · | · | ·
SMILES | HTRA1 inhibitor | ABHD4 inh | PAFAH2 FP inh | PAFAH1B2 inh | pPAFAH inh | PAFAH1B3 FP inh | pPAFAH FP conf | others
CCN(CC)c1ccc(N=Cc2c(O)n(-c3ccccc3C)c(=O)[nH]c2=O)cc1 | 60.3* | 64.2* | 5.7 | -7.7 | 38.5* | 8.5 | 7.4 | mABHD4 conf=4.1
O=C(CNC(=O)OCc1ccccc1)NC(Cc1ccccc1)P(=O)(Oc1ccccc1)Oc1ccccc1 (stereo not given) | · | 5.6 | · | · | · | · | ·
N#Cc1ccc2nc(-c3ccc(CN4CCC(n5c(=O)[nH]c6cc(Cl)ccc65)CC4)cc3)c(-c3ccccc3)nc2c1 | · | -4.8 | · | · | · | · | ·
COc1ccc(N2C(=O)NC(=O)/C(=C/c3ccc([N+](=O)[O-])s3)C2=O)cc1 | · | -64.1 | · | · | 44.4* | · | 46.6*
O=C(Nc1ccccc1)N1Cc2cc(Br)ccc2-n2nncc2C1 | · | -0.4 | · | · | · | · | ·
N#Cc1ccc(NC(=S)N2Cc3ccc(Br)cc3-n3nncc3C2)cc1 | · | -5.9 | · | · | · | · | ·
COP(=O)(C(=O)Nc1ccccc1)C(CC(C)C)NC(=O)OCc1ccccc1 (stereo not given) | · | -0.2 | · | · | · | · | ·
CCOc1ccc(N2C(=O)NC(=O)/C(=C\c3cc(OC)c(OC)cc3[N+](=O)[O-])C2=O)cc1 | 6.1 | · | -13.8 | -2.4 | 7.8 | -7.4 | ·
CC(=O)N1c2ccccc2C(c2ccccc2)=NCC1C(=O)NCc1ccccc1 (stereo not given) | · | 0.9 | · | · | · | · | ·
O=C(c1ccc2nc(-c3ccco3)c(-c3ccco3)nc2c1)N1CCC2(CC1)OCCO2 | 11.4 | · | 18.4 | 14.2 | 61.5* | 20.7 | 3.1
CC(=O)c1ccc2c(c1)C1C(Cl)C(Sc3ccccc3[N+](=O)[O-])CC1C(C(=O)O)N2 (stereo not given) | 88.3* | 53.7* | 41.8* | 7.7 | 54.1* | 30.8* | 27.4* | HTRA1 inh conf=71.2*;mABHD4 conf=104.4*
O=C(C1CCN(c2nc3ccc(Br)cc3s2)CC1)N1CCC2(CC1)OCCO2 | -1.2 | -2.6 | 0.9 | -0.4 | 36.4* | 1.9 | 25.9*
Clc1ccc([C@H]2CC3CCC2N3)cn1 (stereo not given in full) | · | -4.6 | · | · | · | · | ·
O=C1NC(=O)N(Cc2ccco2)C(=O)/C1=C\c1cccn1CCOc1ccc(Cl)cc1 | 8.5 | -13.2 | 6.6 | 34.5* | 39.8* | -3.5 | 3.1
O=C(COC(=O)Cc1ccccc1)NC12CC3CC(CC(C3)C1)C2 | -3.8 | 1.6 | 54.8* | 10.5 | 35.3* | 3.1 | 41.3*
